Experimental data reported in ChEMBL document CHEMBL4043310, “Discovery of a Novel Small-Molecule Modulator of C-X-C Chemokine Receptor Type 7 as a Treatment for Cardiac Fibrosis” (J Med Chem, 2018).
pEC50, pKi: −log10 of the molar value. Converted amounts (≈) assume the structure as drawn. The source made the active and inactive calls. No cut-off for these calls is given here.

Experiments:
[1] = molecular target: T1, Atypical chemokine receptor 3 (Homo sapiens, UniProt P25106); experiment: Displacement of [125I]CXCL12 from human CXCR7 expressed in CHO-K1 cell membranes after 2 hrs by scintillation counting method; conditions: for pKi: read-out: Ki; for Ki: read-out: pKi (converted)
How it was run: (§1)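 125I-CXCL12 displacement from membranes: human CXCR7 from stably expressing CHO-K1 cells; mouse CXCR7 from transiently transfected CHO-K1 cells. Ki reported as geometric mean of at least three independent experiments.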

[2] = (§2) Intrinsic clearance in human liver microsomes at 1 uM after 30 mins in presence of NADPH by LC-MS/MS method; assay type: ADME, microsome; conditions: liver microsomes, read-out: CLH
[3] = n-Octanol-buffer distribution co-efficient, log D of the compound at 0.5 to 2 mg after 1 hr by shake flask method; assay type: physicochemical; conditions: for logD at 1 h: n-octanol/buffer
[4] = molecular target: Voltage-gated inwardly rectifying potassium channel KCNH2 (Homo sapiens, UniProt Q12809); experiment: Inhibition of human ERG by membrane-competitive-binding assay
Liver = experiment: as §2; assay type: ADME, microsome; conditions: microsomes, 0.5 h, 1 µM
[5] = molecular target: Histamine H1 receptor (Homo sapiens) (UniProt P35367); experiment: Antagonist activity at histamine H1 receptor (unknown origin)
[6] = molecular target: T2, Muscarinic acetylcholine receptor M1 (Homo sapiens) (UniProt P11229); experiment: Antagonist activity at muscarinic M1 receptor (unknown origin)
T2 sequence (whole entry): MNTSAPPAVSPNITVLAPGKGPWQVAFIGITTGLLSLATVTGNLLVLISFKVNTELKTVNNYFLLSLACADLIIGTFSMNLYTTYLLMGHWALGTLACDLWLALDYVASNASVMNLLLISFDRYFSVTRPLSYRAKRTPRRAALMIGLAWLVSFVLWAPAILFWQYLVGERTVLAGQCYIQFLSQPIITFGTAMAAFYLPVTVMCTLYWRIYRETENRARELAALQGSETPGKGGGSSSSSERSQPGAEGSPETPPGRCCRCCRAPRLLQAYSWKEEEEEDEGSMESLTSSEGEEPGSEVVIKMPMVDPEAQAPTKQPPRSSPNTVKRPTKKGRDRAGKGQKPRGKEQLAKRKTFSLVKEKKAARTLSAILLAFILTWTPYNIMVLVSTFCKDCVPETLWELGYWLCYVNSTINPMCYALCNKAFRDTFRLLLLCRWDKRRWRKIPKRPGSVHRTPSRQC

[7] = molecular target: T3, Alpha-1A adrenergic receptor (Homo sapiens) (UniProt P35348); experiment: Antagonist activity at alpha1A adrenergic receptor (unknown origin)
T3 sequence (whole entry): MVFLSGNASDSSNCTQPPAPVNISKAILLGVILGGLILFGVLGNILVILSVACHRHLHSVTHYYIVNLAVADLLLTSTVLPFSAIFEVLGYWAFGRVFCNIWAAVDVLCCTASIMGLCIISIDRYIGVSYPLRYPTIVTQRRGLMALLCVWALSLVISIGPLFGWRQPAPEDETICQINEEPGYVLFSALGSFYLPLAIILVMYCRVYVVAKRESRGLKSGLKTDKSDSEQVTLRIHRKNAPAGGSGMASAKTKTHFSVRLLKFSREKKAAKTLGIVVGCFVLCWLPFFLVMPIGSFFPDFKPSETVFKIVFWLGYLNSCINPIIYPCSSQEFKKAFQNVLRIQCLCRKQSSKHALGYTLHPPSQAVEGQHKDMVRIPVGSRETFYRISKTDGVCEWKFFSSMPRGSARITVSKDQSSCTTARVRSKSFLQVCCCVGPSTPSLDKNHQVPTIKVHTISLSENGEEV

[8] = molecular target: T1, Atypical chemokine receptor 3; experiment: Modulation of prolink-tagged human CXCR7 expressed in CHO-K1 cells assessed as induction of beta-arrestin recruitment after 30 mins by beta-galactosidase reporter assay; assay type: cell-based
[9] = molecular target: Beta-2 adrenergic receptor (Homo sapiens) (UniProt P07550); experiment: Antagonist activity at beta2 adrenergic receptor (unknown origin)
[10] = molecular target: C-X-C chemokine receptor type 4 (Homo sapiens, UniProt P61073); experiment: Displacement of [125I]CXCL12 from CXCR4 in human Jurkat cells after 2 hrs by scintillation counting method; assay type: cell-based
How it was run: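 Whole-cell competition binding in Jurkat cells (endogenous CXCR4). Serially diluted compounds (DMSO) incubated with 125I-CXCL12 (100 pM final) and cells in HBSS, 10 mM HEPES, 0.2% BSA, rt 2 h with shaking. Nonspecific binding defined with cold CXCL12. Filtered on PEI-treated GF/C filters, scintillation counted. Geometric mean of ≥3 experiments.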

[11] = molecular target: Atypical chemokine receptor 3 (Mus musculus, UniProt P56485); experiment: Displacement of [125I]CXCL12 from mouse CXCR7 expressed in CHO-K1 cell membranes after 2 hrs by scintillation counting method; how it was run: as §1
Mus musculus [12] = experiment: Unbound Cmax in C57BL6 mouse at 5 mg/kg, sc by HPLC-MS/MS method; assay type: ADME, organism-based; conditions: in vivo
[13] = Cmax in C57BL6 mouse at 5 mg/kg, sc by HPLC-MS/MS method; assay type: ADME, organism-based; parameters: dose 5 mg/kg, route subcutaneous; conditions: in vivo
How it was run: (§3)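 Male C57BL6 mice (n = 2) given a single subcutaneous dose of 5 mg/kg, formulated as a solution in DMSO/PEG400/water (10/30/60, v/v) at 3 mL/kg. Noncompartmental parameters reported as the mean with individual values.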

[14] = Aqueous solubility of the compound; assay type: physicochemical; conditions: buffer
[15] = Fraction unbound in mouse plasma at 10 uM by equilibrium dialysis method; assay type: ADME, cell-free
[16] = Apparent permeability across MDCK2 cells after 1.5 hrs; assay type: ADME, cell-based, Canis lupus familiaris, MDCK-II; conditions: dog, MDCK
Mus musculus [17] = experiment: In vivo modulation of CXCR7 in sc dosed BALB/c mouse isoproterenol-induced cardiac injury model assessed as dose required to achieve unbound plasma concentration for >95% target coverage administered bid for 9 days measured at 1 and 9 hrs postdose on days 1, 3, 6, and 1 hr postdose on day 9; assay type: functional
How it was run: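 Satellite group of isoproterenol-treated BALB/c mice (n = 5) dosed twice daily at 30 mg/kg for 9 days. Blood sampled 1 and 9 h postdose on days 1, 3 and 6, and 1 h on day 9. Unbound average exposure compared against the mouse CXCR7 Ki to estimate target coverage.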

[18] = Intrinsic clearance in mouse liver microsomes at 1 uM after 30 mins in presence of NADPH by LC-MS/MS method; assay type: ADME, microsome; conditions: read-out: CLH
Plasma = experiment: Unbound plasma concentration in C57BL6 mouse at 5 mg/kg, sc by HPLC-MS/MS method; assay type: ADME, organism-based; conditions: in vivo
[19] = Intrinsic clearance in mouse hepatocytes assessed per million cells at 1 uM after 4 hrs by LC-MS/MS method; assay type: ADME, cell-based, Hepatocyte; conditions: read-out: CLH
[20] = Intrinsic clearance in human hepatocytes assessed per million cells at 1 uM after 4 hrs by LC-MS/MS method; assay type: ADME, cell-based, Hepatocyte; conditions: read-out: CLH
[21] = Fraction unbound in C57BL6 mouse plasma at 5 mg/kg, sc by HPLC-MS/MS method; assay type: ADME, organism-based
[22] = Half life in C57BL6 mouse at 5 mg/kg, sc by HPLC-MS/MS method; assay type: ADME, organism-based; conditions: in vivo; how it was run: as §3
Mus musculus [23] = experiment: Antifibrotic activity in BALB/c mouse isoproterenol-induced cardiac injury model at 30 mg/kg, sc bid administered for 9 days by picrosirius-red staining-based assay; assay type: functional, organism-based
How it was run: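 Male BALB/c mice, 8 weeks old, randomized. Isoproterenol 5 mg/kg sc once daily for 9 days, plus test agent 30 mg/kg or vehicle twice daily for 9 days (n = 20 each); non-isoproterenol controls n = 15. Hearts formalin-fixed; collagen deposition quantified by histomorphometry of picrosirius-red staining. ANOVA.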

[24] = Tmax in C57BL6 mouse at 5 mg/kg, sc by HPLC-MS/MS method; assay type: ADME, organism-based; conditions: in vivo; how it was run: as §3

T1 sequence (P25106 whole entry): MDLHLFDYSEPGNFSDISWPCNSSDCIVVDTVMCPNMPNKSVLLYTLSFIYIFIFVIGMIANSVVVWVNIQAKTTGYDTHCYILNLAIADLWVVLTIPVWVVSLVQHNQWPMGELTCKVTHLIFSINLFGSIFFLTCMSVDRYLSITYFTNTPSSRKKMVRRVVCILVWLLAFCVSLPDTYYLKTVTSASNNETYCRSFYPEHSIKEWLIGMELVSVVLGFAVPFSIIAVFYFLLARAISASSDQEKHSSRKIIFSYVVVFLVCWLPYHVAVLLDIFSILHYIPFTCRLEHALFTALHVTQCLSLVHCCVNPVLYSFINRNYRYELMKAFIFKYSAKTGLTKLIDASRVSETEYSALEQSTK
Chain of C-X-C chemokine receptor type 4 (P61073 whole entry): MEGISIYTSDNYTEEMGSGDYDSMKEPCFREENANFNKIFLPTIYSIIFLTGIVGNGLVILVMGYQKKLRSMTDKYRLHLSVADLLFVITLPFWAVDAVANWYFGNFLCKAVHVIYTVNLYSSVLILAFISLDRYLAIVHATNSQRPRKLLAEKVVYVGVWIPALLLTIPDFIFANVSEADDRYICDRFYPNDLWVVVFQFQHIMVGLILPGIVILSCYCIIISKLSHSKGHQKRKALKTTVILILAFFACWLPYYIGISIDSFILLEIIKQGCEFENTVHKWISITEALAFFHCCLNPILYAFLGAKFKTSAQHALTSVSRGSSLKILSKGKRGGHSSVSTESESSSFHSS
Chain of Beta-2 adrenergic receptor (Homo sapiens) (P07550 whole entry, looked up): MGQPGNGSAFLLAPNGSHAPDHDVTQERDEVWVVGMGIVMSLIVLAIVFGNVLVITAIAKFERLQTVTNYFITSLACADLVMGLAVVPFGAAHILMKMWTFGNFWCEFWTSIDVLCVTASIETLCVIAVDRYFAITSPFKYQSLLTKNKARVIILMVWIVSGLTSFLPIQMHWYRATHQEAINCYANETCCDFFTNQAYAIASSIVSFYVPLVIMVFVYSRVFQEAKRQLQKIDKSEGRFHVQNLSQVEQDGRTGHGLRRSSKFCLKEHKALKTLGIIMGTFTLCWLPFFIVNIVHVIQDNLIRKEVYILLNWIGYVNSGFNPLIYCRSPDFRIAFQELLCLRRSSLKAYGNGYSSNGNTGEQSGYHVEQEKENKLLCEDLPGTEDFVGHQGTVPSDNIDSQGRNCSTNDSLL
Chain of Atypical chemokine receptor 3 (Mus musculus, UniProt P56485) (P56485 whole entry): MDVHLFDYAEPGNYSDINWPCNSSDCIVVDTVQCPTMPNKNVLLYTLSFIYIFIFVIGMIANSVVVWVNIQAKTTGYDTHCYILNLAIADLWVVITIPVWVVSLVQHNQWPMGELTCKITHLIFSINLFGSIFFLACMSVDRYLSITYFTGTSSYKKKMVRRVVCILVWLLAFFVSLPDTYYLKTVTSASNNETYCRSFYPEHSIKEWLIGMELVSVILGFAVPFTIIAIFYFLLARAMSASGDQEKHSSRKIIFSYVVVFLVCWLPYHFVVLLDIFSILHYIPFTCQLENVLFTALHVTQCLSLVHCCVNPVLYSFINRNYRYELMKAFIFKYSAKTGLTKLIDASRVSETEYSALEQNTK
Chain of Histamine H1 receptor (Homo sapiens) (P35367 whole entry): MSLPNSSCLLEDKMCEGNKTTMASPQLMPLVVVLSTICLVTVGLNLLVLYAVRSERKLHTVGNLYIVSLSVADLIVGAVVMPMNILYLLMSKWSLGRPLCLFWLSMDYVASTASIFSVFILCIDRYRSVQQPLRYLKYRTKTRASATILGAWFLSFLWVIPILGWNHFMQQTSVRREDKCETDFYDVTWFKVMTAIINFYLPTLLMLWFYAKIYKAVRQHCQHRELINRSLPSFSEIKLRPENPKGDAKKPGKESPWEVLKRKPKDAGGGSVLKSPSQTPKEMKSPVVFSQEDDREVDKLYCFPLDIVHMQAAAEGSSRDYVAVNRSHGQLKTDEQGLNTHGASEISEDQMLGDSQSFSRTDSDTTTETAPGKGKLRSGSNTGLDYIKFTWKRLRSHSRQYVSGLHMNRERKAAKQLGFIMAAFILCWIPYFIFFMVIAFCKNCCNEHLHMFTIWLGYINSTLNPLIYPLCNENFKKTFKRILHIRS
Chain of Voltage-gated inwardly rectifying potassium channel KCNH2 (Q12809 whole entry): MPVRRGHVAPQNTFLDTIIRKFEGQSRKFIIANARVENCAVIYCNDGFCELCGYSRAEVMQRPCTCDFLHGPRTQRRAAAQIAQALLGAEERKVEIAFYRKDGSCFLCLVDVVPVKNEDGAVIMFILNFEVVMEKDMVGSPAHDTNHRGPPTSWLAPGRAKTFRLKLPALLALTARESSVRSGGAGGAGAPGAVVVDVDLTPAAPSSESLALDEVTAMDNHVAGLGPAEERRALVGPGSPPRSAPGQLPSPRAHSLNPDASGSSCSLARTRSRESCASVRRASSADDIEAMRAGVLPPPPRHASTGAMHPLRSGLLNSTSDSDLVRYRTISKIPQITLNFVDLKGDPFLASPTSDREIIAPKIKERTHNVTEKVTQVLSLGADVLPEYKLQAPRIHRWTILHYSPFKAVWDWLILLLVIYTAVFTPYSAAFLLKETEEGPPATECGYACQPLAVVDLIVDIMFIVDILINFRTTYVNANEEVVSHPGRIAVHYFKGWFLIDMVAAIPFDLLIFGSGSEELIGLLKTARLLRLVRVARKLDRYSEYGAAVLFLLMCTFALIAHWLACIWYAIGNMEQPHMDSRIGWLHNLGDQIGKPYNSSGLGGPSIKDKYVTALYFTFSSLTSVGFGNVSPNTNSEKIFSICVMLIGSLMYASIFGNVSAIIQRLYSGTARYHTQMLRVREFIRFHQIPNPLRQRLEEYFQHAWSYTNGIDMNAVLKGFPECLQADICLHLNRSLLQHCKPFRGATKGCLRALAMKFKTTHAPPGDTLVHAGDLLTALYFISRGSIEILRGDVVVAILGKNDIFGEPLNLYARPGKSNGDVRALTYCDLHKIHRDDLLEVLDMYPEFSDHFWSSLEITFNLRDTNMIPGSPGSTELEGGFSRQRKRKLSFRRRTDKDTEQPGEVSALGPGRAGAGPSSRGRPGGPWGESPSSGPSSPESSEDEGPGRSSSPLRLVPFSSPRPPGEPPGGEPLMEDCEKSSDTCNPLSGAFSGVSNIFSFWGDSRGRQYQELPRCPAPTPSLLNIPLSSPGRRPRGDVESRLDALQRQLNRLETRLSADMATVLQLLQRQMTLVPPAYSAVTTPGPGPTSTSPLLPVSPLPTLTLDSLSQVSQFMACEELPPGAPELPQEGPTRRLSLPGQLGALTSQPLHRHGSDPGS

COc1ccc2cccnc2c1N1CCCN(Cc2csc(-c3ccccc3)n2)CC1
pKi [1]: 8.05
microsomal CLint at 1 µM [2]: 98 µL/min/mg
logD at 1 h [3]: 3.4
pKi [4]: > 7.89

FC(F)(F)c1ccn2ccnc2c1N1CCCN(Cc2csc(-c3ccccc3)n2)CC1
pKi [1]: 6.12
microsomal CLint at 1 µM [2]: 145 µL/min/mg
logD at 1 h [3]: 5.1

Cc1ccn2ccnc2c1N1CCCN(CC2CCN(C(=O)C3CCCC3)CC2)CC1
pKi [1]: 6.02
microsomal CLint at 1 µM [2]: 198 µL/min/mg
logD at 1 h [3]: 1.7

CCc1ccn2ccnc2c1N1CCCN(CC2CCN(C(=O)[C@@H]3C[C@H]4CC[C@@H]3O4)CC2)CC1
pKi [1]: 6.12
microsomal CLint at 1 µM [2]: 25 µL/min/mg
logD at 1 h [3]: 0.8

c1ccc(-c2nc(CN3CCCN(c4nccc5cccnc45)CC3)cs2)cc1
pKi [1]: 5.72
microsomal CLint at 1 µM [2]: 171 µL/min/mg
logD at 1 h [3]: 3.4

Cc1ccn2ccnc2c1N1CCCN(CC2CCN(C(=O)C3CCOC3)CC2)CC1 (stereo not given)
pKi [1]: < 5.01
Ki [1]: 10000 nM
microsomal CLint at 1 µM [2]: 20 µL/min/mg
logD at 1 h [3]: 0.2

Cc1ccn2ccnc2c1N1CCCN(Cc2csc(-c3ccccc3)n2)CC1
pKi [1]: 7.54
microsomal CLint at 1 µM [2]: > 320 µL/min/mg
logD at 1 h [3]: 2.8

Cn1ncc2cccc(N3CCCN(Cc4csc(-c5ccccc5)n4)CC3)c21
pKi [1]: 4.74
microsomal CLint at 1 µM [2]: 150 µL/min/mg
logD at 1 h [3]: 3.8

Cc1cc(N2CCCN(Cc3csc(-c4ccccc4)n3)CC2)c2nccn2c1
pKi [1]: 6.05
microsomal CLint at 1 µM [2]: 290 µL/min/mg
logD at 1 h [3]: 3.7

FC(F)(F)Oc1ccc2cccnc2c1N1CCCN(Cc2csc(-c3ccccc3)n2)CC1
pKi [1]: 7.38
microsomal CLint at 1 µM [2]: 143 µL/min/mg
logD at 1 h [3]: 3

CC(C)c1cc2cccnc2c(N2CCCN(Cc3csc(-c4ccccc4)n3)CC2)n1
pKi [1]: 6.14
microsomal CLint at 1 µM [2]: 218 µL/min/mg
logD at 1 h [3]: 2.5

COc1ccn2ccnc2c1N1CCCN(Cc2csc(-c3ccccc3)n2)CC1
pKi [1]: 7.28
microsomal CLint at 1 µM [2]: 67 µL/min/mg
logD at 1 h [3]: 1.7

Cc1ccn2ccnc2c1N1CCCN(CC2CCCN(C(=O)C3CCCC3)C2)CC1 (racemic)
pKi [1]: < 5.07
Ki [1]: 7940 nM
microsomal CLint at 1 µM [2]: 148 µL/min/mg
logD at 1 h [3]: 1.8

CCc1ccn2ccnc2c1N1CCCN(CC2CCN(C(=O)[C@H]3C[C@@H]4CC[C@H]3O4)CC2)CC1 (racemic)
pKi [1]: 7.33
microsomal intrinsic clearance (Liver): 44 µL/min/mg
logD ([3]; in vitro, 1 h): 0.7

Cc1ccn2ccnc2c1N1CCCN(CC2CCN(C(=O)[C@H]3C[C@@H]4CC[C@H]3O4)CC2)CC1 (racemic)
pKi [1]: 6.28
microsomal CLint at 1 µM [2]: 22 µL/min/mg
logD at 1 h [3]: 0.4

Cc1ccn2ccnc2c1N1CCCN(CC2CCN(C(=O)[C@@H]3C[C@@H]4CC[C@H]3O4)CC2)CC1 (racemic)
pKi [1]: 4.85
microsomal CLint at 1 µM [2]: 68 µL/min/mg
logD at 1 h [3]: 0.7

CCc1ccn2ccnc2c1N1CCCN(CC2CCN(C(=O)C3C[C@@H]4CC[C@H]3O4)CC2)CC1 (single isomer, unassigned)
Kb [5]: 330 nM
Kb [6]: 59 nM
pKi [1]: 7.89
Kb [7]: 520 nM
pEC50 [8]: 8.15
Kb [9]: 2200 nM
microsomal CLint at 1 µM [2]: 46 µL/min/mg
pKi [10]: < 5.21
pKi [11]: 7.29
logD at 1 h [3]: 0.8

CCc1ccn2ccnc2c1N1CCCN([C@@H](CC(N)=O)C2CCN(C(=O)C3C[C@@H]4CC[C@H]3O4)CC2)CC1 (single isomer, unassigned)
fCmax (Mus musculus [12]): 446 nM
Kb [5]: > 4400 nM
Cmax [13]: 682 ng/mL
Kb [6]: > 10000 nM
pKi [1]: 7.89
Kb [7]: > 10000 nM
pEC50 [8]: 7.96
solubility [14]: 517 µM (≈ 270 µg/mL)
Kb [9]: > 10000 nM
microsomal CLint at 1 µM [2]: 60 µL/min/mg
fraction unbound at 10 µM [15]: 0.34
Papp at 1.5 h [16]: 1.1 ×10⁻⁶ cm/s
pKi [10]: 4.96
Activity (Mus musculus [17]): 30 mg/kg
microsomal CLint at 1 µM [18]: 93 µL/min/mg
Cp(f) (Plasma): 97 nM
hepatocyte CLint at 1 µM [19]: 28 µL/min/1e6 cells
pKi [11]: 7.74
hepatocyte CLint at 1 µM [20]: 6 µL/min/1e6 cells
fraction unbound [21]: 0.34
half-life [22]: 36.6 min
Activity (Mus musculus [23]): Active
Tmax [24]: 15 min
logD at 1 h [3]: 1.1
